Measured values published in ChEMBL document CHEMBL1629528 (J Med Chem, 2010).
The source made the active and inactive calls. The calls are words filed in the database; no cut-off is given here.

Tests used:
[1] = molecular target: T1, 5-hydroxytryptamine receptor 1A (Homo sapiens, UniProt P08908); test: Displacement of [3H]WAY100635 from human recombinant 5-HT1A receptor expressed in CHO cells; assay type: cell-based
T1 sequence (P08908 whole entry): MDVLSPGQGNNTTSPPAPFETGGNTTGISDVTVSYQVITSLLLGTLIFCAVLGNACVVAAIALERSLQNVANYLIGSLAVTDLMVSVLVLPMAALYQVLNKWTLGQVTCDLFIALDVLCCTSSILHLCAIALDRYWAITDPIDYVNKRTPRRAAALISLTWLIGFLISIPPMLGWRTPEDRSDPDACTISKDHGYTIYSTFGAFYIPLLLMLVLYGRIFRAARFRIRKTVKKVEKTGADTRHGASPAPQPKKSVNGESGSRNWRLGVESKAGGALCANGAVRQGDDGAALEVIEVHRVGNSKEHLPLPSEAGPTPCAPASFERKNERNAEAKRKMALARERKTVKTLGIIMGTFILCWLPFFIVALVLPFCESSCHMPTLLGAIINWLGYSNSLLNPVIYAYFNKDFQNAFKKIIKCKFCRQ

[2] = molecular target: T2, 5-hydroxytryptamine receptor 1B (Homo sapiens, UniProt P28222); test: Displacement of [3H]5-HT from human recombinant 5-HT1B receptor expressed in CHO cells; assay type: cell-based
T2 sequence (P28222 whole entry): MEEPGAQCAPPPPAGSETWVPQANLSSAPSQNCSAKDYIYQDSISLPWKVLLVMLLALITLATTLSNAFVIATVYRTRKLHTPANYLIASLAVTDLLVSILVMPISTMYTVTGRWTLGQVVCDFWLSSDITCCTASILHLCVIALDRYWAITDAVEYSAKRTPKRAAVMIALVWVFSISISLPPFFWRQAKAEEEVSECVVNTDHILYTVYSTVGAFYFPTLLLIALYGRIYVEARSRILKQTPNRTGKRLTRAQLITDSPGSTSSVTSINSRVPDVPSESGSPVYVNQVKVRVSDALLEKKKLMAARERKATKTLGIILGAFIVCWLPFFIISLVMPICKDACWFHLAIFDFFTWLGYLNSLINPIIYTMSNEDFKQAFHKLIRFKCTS

[3] = molecular target: T3, 5-hydroxytryptamine receptor 1D (Homo sapiens, UniProt P28221); test: Displacement of [3H]5-HT from human recombinant 5-HT1D receptor expressed in CHO cells; assay type: cell-based
T3 sequence (P28221 whole entry): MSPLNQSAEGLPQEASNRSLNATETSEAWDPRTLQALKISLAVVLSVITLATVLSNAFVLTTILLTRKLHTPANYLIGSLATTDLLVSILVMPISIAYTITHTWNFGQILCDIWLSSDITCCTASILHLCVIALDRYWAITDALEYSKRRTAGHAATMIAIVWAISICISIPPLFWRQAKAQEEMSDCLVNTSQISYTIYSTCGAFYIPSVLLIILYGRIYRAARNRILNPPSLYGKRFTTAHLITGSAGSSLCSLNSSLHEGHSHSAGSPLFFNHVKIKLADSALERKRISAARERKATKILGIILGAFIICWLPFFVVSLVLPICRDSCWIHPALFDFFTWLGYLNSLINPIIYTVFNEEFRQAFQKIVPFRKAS

[4] = molecular target: Sodium-dependent serotonin transporter (Rattus norvegicus, UniProt P31652); test: Inhibition of [3H]5-HT uptake at SERT in rat cortical synaptosomes; assay type: subcellular, Brain
Chain of Sodium-dependent serotonin transporter (P31652 whole entry): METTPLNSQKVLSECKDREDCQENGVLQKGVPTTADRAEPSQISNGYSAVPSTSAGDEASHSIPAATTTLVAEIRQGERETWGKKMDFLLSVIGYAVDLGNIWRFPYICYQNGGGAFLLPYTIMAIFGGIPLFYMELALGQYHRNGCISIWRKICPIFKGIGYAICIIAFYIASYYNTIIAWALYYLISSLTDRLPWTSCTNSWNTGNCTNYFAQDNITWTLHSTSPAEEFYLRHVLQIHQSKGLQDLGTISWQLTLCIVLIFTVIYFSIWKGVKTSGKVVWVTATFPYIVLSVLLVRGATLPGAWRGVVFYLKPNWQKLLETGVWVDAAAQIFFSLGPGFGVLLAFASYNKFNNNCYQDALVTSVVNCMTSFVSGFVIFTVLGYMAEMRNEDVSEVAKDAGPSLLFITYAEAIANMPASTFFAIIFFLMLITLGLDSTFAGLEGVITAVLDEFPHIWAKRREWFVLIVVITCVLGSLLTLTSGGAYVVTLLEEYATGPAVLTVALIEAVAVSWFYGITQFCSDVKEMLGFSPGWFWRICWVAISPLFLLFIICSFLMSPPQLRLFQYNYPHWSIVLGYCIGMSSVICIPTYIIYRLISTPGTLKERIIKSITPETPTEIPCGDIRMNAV

[5] = molecular target: T3, 5-hydroxytryptamine receptor 1D; test: Inverse agonist activity at human recombinant 5-HT1D receptor expressed in CHO cells by [S35]GTPgammaS binding assay; assay type: functional, cell-based
Summary of the method: (§1)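 [35S]-GTPγS binding in membranes from 10^6 cells (HEK293 for 5-HT1A; CHO for 5-HT1B, 5-HT1D), preincubated 30 min at 30 °C with compound in 20 mM HEPES pH 7.4, 3 mM MgCl2, 100 mM NaCl, 10 μM GDP, 0.2 mM ascorbate. 100 pM [35S]-GTPγS added, 30 min more at 30 °C; nonspecific with 20 μM GTPγS; filtration and scintillation counting.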

[6] = molecular target: T4, 5-hydroxytryptamine receptor 1A (Homo sapiens) (UniProt P08908); test: Inverse agonist activity at human recombinant 5-HT1A receptor expressed in HEK293 cells by [S35]GTPgammaS binding assay; assay type: functional, cell-based; summary of the method: as §1
T4 sequence (whole entry): T1 sequence (P08908 whole entry)

[7] = molecular target: T2, 5-hydroxytryptamine receptor 1B; test: Inverse agonist activity at human recombinant 5-HT1B receptor expressed in CHO cells by [S35]GTPgammaS binding assay; assay type: functional, cell-based; summary of the method: as §1
[8] = molecular target: T4, 5-hydroxytryptamine receptor 1A (Homo sapiens); test: Intrinsic activity at human recombinant 5-HT1A receptor expressed in HEK293 cells by [S35]GTPgammaS binding assay relative to 5-HT; assay type: functional, cell-based; summary of the method: as §1
[9] = molecular target: 5-hydroxytryptamine receptor 2A (Homo sapiens, UniProt P28223); test: Binding affinity to human recombinant 5-HT2A receptor by radioligand displacement assay
Chain of 5-hydroxytryptamine receptor 2A (P28223 whole entry): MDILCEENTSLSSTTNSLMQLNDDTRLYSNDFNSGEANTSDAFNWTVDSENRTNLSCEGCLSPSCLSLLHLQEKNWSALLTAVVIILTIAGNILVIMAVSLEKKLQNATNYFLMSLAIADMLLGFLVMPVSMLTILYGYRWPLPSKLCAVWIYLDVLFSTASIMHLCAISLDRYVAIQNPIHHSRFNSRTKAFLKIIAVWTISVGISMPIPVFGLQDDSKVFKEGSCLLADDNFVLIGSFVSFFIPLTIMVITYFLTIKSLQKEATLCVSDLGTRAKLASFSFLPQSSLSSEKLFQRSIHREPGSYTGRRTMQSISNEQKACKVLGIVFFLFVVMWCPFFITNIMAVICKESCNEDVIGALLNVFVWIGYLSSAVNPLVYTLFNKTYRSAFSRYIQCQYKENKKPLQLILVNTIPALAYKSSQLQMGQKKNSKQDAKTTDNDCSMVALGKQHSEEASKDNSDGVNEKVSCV

[10] = molecular target: 5-hydroxytryptamine receptor 2B (Homo sapiens, UniProt P41595); test: Binding affinity to human recombinant 5-HT2B receptor by radioligand displacement assay
Chain of 5-hydroxytryptamine receptor 2B (P41595 whole entry): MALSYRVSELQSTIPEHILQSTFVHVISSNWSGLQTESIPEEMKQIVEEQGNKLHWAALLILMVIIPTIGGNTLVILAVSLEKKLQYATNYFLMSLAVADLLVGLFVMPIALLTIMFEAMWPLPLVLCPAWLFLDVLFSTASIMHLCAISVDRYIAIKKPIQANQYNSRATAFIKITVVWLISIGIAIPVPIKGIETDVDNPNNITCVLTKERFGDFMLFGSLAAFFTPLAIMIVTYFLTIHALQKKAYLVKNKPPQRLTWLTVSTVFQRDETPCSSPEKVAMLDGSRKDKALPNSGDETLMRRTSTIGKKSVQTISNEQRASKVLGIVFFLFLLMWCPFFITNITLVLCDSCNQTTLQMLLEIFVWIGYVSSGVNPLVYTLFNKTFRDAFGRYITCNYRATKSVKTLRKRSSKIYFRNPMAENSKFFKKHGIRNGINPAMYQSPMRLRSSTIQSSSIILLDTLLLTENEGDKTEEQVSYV

[11] = molecular target: T5, 5-hydroxytryptamine receptor 2C (Homo sapiens, UniProt P28335); test: Binding affinity to human recombinant 5-HT2C receptor by radioligand displacement assay
T5 sequence (P28335 whole entry): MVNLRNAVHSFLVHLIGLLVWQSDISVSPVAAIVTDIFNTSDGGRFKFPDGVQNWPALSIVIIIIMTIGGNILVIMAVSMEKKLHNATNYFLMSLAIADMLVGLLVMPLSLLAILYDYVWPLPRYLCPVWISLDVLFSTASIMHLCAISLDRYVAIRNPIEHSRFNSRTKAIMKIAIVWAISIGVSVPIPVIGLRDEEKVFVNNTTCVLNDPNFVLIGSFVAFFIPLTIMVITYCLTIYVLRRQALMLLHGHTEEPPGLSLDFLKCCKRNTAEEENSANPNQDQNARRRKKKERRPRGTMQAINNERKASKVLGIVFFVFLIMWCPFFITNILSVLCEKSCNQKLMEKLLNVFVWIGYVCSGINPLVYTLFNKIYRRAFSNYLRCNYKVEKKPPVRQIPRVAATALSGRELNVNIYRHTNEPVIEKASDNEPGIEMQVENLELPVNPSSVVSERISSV

[12] = molecular target: 5-hydroxytryptamine receptor 6 (Homo sapiens, UniProt P50406); test: Binding affinity to human recombinant 5-HT6 receptor by radioligand displacement assay
Chain of 5-hydroxytryptamine receptor 6 (P50406 whole entry): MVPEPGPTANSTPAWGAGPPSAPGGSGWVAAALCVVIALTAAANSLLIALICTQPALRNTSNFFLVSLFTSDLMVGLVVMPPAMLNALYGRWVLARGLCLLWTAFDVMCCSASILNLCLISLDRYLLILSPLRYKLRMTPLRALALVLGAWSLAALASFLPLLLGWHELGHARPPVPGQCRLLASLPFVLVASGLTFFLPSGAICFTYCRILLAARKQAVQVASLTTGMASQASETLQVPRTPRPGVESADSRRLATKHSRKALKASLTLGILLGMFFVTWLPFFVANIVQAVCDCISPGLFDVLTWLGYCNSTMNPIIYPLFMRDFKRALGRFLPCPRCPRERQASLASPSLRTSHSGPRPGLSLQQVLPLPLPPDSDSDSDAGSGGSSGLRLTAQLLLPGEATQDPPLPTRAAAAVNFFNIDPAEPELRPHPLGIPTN

[13] = molecular target: 5-hydroxytryptamine receptor 7 (Homo sapiens, UniProt P34969); test: Binding affinity to human recombinant 5-HT7 receptor by radioligand displacement assay
Chain of 5-hydroxytryptamine receptor 7 (P34969 whole entry): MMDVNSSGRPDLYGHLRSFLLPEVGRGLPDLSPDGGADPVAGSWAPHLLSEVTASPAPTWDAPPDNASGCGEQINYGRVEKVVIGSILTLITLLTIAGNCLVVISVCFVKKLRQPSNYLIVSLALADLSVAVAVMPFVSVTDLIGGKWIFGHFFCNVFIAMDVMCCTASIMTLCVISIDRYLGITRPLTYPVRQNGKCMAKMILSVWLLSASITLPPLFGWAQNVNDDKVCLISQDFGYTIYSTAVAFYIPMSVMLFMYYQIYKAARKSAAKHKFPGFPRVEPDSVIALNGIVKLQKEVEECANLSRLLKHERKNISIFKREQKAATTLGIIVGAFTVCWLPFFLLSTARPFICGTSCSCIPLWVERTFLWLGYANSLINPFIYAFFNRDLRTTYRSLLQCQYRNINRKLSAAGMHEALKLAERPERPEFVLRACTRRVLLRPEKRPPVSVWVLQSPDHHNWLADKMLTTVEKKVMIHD

D(2) dopamine receptor = D(2) dopamine receptor (Homo sapiens, UniProt P14416); test: Binding affinity to human recombinant dopamine D2 receptor by radioligand displacement assay
Chain of D(2) dopamine receptor (P14416 whole entry): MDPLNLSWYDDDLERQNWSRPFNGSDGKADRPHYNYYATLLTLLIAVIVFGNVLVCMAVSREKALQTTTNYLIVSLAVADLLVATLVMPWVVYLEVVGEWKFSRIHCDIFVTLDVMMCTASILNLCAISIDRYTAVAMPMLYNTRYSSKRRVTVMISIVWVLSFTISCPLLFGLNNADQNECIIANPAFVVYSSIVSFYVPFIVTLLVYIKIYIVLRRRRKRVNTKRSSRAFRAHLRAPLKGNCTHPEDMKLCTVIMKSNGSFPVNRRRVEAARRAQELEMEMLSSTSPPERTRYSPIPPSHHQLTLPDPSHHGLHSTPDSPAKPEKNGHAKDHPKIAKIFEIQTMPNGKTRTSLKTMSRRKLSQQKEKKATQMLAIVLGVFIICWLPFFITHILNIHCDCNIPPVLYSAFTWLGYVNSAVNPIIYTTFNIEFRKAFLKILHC

D(3) dopamine receptor = D(3) dopamine receptor (Homo sapiens, UniProt P35462); test: Binding affinity to human recombinant dopamine D3 receptor by radioligand displacement assay
Chain of D(3) dopamine receptor (P35462 whole entry): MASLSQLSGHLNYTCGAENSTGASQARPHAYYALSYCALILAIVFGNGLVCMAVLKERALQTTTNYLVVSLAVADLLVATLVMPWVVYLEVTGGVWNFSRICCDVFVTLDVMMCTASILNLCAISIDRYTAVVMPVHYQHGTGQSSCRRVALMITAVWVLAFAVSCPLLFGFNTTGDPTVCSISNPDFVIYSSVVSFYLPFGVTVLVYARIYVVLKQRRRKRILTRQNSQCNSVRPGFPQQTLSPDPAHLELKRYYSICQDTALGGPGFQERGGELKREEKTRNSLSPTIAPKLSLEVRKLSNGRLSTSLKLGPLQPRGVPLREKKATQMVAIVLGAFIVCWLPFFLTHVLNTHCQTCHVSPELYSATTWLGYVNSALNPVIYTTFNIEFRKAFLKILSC

[14] = molecular target: T2, 5-hydroxytryptamine receptor 1B; test: Intrinsic activity at human recombinant 5-HT1B receptor expressed in CHO cells by [S35]GTPgammaS binding assay relative to 5-HT; assay type: functional, cell-based; summary of the method: as §1
[15] = molecular target: T3, 5-hydroxytryptamine receptor 1D; test: Intrinsic activity at human recombinant 5-HT1D receptor expressed in CHO cells by [S35]GTPgammaS binding assay relative to 5-HT; assay type: functional, cell-based; summary of the method: as §1
[16] = molecular target: Voltage-gated inwardly rectifying potassium channel KCNH2 (Homo sapiens, UniProt Q12809); test: Displacement of [3H]dofetilide from human ERG by SPA

| SMILES | Ki [1] [nM] | Ki [2] [nM] | Ki [3] [nM] | Ki [4] [nM] | Activity [6] | Activity [7] | other results |
| --- | --- | --- | --- | --- | --- | --- | --- |
| Cc1ccc2c(N3CCN(CCc4cccc(N)c4)CC3)cccc2n1 | 15.8 | 7.94 | 0.501 | – | – | – | – |
| Cc1ccc2c(N3CCN(CCc4cccc(NC(=O)C(C)(C)C)c4)CC3)cccc2n1 | 6.31 | 2 | 0.316 | 1580 | Active | Active | Activity [5]: Active |
| CCOC(=O)Nc1cccc(CCN2CCN(c3cccc4nc(C)ccc34)CC2)c1 | 1.26 | 1.26 | 0.126 | 794 | – | – | – |
| CCC(=O)Nc1cccc(CCN2CCN(c3cccc4nc(C)ccc34)CC2)c1 | 2 | 1.26 | 0.2 | 1260 | – | Active | Intrinsic activity [8]: 0; Activity [5]: Active |
| Cc1ccc2c(N3CCN(CCc4cccc(-n5cccn5)c4)CC3)cccc2n1 | 0.501 | 1.58 | 0.158 | 316 | – | – | Ki [9]: 398 nM; Ki [10]: 79.4 nM; Ki [11]: 2000 nM; Ki [12]: > 10000 nM; Ki [13]: 126 nM; Ki (D(2) dopamine receptor): 398 nM; Ki (D(3) dopamine receptor): 50.1 nM |
| Cc1ccc2c(OCCN3CCC(Cc4cccc(NS(C)(=O)=O)c4)CC3)cccc2n1 | – | – | – | – | Active | – | Intrinsic activity [14]: 0.3; Intrinsic activity [15]: 0 |
| COc1ccccc1C(=O)Nc1cccc(CCN2CCN(c3cccc4nc(C)ccc34)CC2)c1 | 2.51 | 3.98 | 0.631 | 794 | – | – | – |
| Cc1ccc2c(N3CCN(CCc4ccc5c(c4)NC(=O)CO5)CC3)cccc2n1 | – | – | – | – | – | – | Intrinsic activity [8]: 0.2; Intrinsic activity [14]: 0.1 |
| Cc1ccc2c(N3CCN(CCc4cccc(NC(=O)c5csc(C)n5)c4)CC3)cccc2n1 | 0.794 | 3.16 | 0.398 | 501 | Active | Active | Activity [5]: Active; Ki [16]: 316 nM |
| Cc1ccc2c(N3CCN(CCc4cccc(N5CCCOC5=O)c4)CC3)cccc2n1 | 2.51 | 31.6 | 0.251 | – | – | – | – |
| Cc1ccc2c(N3CCN(CCc4cccc(NC(=O)c5ccccc5F)c4)CC3)cccc2n1 | 1 | 3.16 | 0.251 | 631 | Active | – | Activity [5]: Active; Intrinsic activity [14]: 0 |
| CC(=O)N(C)c1cccc(CCN2CCN(c3cccc4nc(C)ccc34)CC2)c1 | 2 | 12.6 | 0.316 | – | – | – | Intrinsic activity [8]: 0.1; Intrinsic activity [14]: 0.2; Intrinsic activity [15]: 0 |
| COC(=O)Nc1cccc(CCN2CCN(c3cccc4nc(C)ccc34)CC2)c1 | 0.398 | – | 0.251 | 501 | – | Active | Intrinsic activity [8]: 0; Intrinsic activity [15]: 0; Ki [9]: 200 nM; Ki [10]: 200 nM; Ki [11]: 794 nM; Ki [12]: > 1580 nM; Ki [13]: 25.1 nM; Ki (D(2) dopamine receptor): 200 nM; Ki (D(3) dopamine receptor): 100 nM |
| Cc1ccc2c(N3CCN(CCc4cccc(NC(=O)c5cnccn5)c4)CC3)cccc2n1 | 0.501 | 1.26 | 0.2 | 398 | – | – | Ki [9]: 158 nM; Ki [10]: 794 nM; Ki [11]: > 1580 nM; Ki [12]: 794 nM; Ki [13]: 200 nM; Ki (D(2) dopamine receptor): 200 nM; Ki (D(3) dopamine receptor): 79.4 nM |
| Cc1ccc2c(N3CCN(CCc4cccc(NS(C)(=O)=O)c4)CC3)cccc2n1 | 0.794 | 0.794 | 0.126 | 3160 | – | – | Ki [16]: 501 nM; Ki [9]: 794 nM; Ki [10]: 398 nM; Ki [11]: 3160 nM; Ki [12]: > 2510 nM; Ki [13]: 100 nM; Ki (D(2) dopamine receptor): 398 nM; Ki (D(3) dopamine receptor): 200 nM |

Second part, led by results:

| Ki [1] [nM] | Ki [2] [nM] | Ki [3] [nM] | Ki [4] [nM] | Activity [6] | Activity [7] | SMILES | other results |
| --- | --- | --- | --- | --- | --- | --- | --- |
| 3.16 | 39.8 | 0.316 | – | – | – | Cc1ccc2c(N3CCN(CCc4cccc(N5CCCNC5=O)c4)CC3)cccc2n1 | – |
| 7.94 | 3.98 | 0.251 | 794 | – | – | Cc1ccc2c(N3CCN(CCc4cccc(NC(=O)NC(C)(C)C)c4)CC3)cccc2n1 | – |
| 3.16 | 3.98 | 0.501 | 1260 | Active | Active | COc1ccc(C(=O)Nc2cccc(CCN3CCN(c4cccc5nc(C)ccc45)CC3)c2)cc1 | Activity [5]: Active |
| 3.16 | 39.8 | 1.58 | 20000 | – | – | Cc1ccc2c(N3CCN(CCc4cccc(N5C(=O)CCC5=O)c4)CC3)cccc2n1 | – |
| 5.01 | 2 | 0.158 | 794 | – | – | CCCNC(=O)Nc1cccc(CCN2CCN(c3cccc4nc(C)ccc34)CC2)c1 | – |
| 3.16 | 1 | 0.2 | 2000 | – | – | Cc1ccc2c(N3CCN(CCc4cccc(NC(=O)Nc5ccccc5F)c4)CC3)cccc2n1 | – |
| 1.58 | 2 | 0.631 | – | – | – | CCCS(=O)(=O)Nc1cccc(CCN2CCN(c3cccc4nc(C)ccc34)CC2)c1 | – |
| 1 | 0.501 | 0.251 | 1260 | – | – | CC(=O)Nc1cccc(CCN2CCN(c3cccc4nc(C)ccc34)CC2)c1 | Ki [9]: 251 nM; Ki [10]: 158 nM; Ki [11]: 1000 nM; Ki [12]: > 3980 nM; Ki [13]: 63.1 nM; Ki (D(2) dopamine receptor): 398 nM; Ki (D(3) dopamine receptor): 158 nM |
| 2.51 | 3.16 | 0.501 | 1260 | – | – | Cc1ccc2c(N3CCN(CCc4cccc(NC(=O)Nc5ccc(F)cc5)c4)CC3)cccc2n1 | – |
| 0.398 | 2 | 0.251 | 501 | Active | – | Cc1ccc2c(N3CCN(CCc4cccc(NC(=O)c5scnc5C)c4)CC3)cccc2n1 | Activity [5]: Active; Intrinsic activity [14]: 0 |
| 2 | 1.58 | 0.158 | 1260 | Active | Active | Cc1ccc2c(N3CCN(CCc4cccc(NC(=O)C(C)C)c4)CC3)cccc2n1 | Activity [5]: Active |
| 1.26 | 5.01 | 0.398 | 794 | Active | Active | Cc1ccc2c(N3CCN(CCc4cccc(NC(=O)c5ccc(F)cc5)c4)CC3)cccc2n1 | Intrinsic activity [15]: 0 |
| 0.631 | 3.16 | 0.316 | 631 | Active | Active | Cc1ccc2c(N3CCN(CCc4cccc(NC(=O)c5cccc(F)c5)c4)CC3)cccc2n1 | Activity [5]: Active |
| 2 | 1.58 | 0.158 | 1260 | – | – | COc1cccc(C(=O)Nc2cccc(CCN3CCN(c4cccc5nc(C)ccc45)CC3)c2)c1 | – |
| 3.98 | 3.98 | 0.631 | 2510 | – | Active | Cc1ccc2c(N3CCN(CCc4cccc(NC(=O)Nc5cccc(F)c5)c4)CC3)cccc2n1 | Intrinsic activity [8]: 0; Intrinsic activity [15]: 0 |
